According to ChEMBL document CHEMBL1151472, “In vitro interactions between tacrolimus and azoles against Candida albicans determined by different methods” (2008):
In brackets after ≈: the same amount, converted by molar mass.

Legend:
Format in all cases: functional
Candida albicans [1] = assay: Antimicrobial activity against azole-resistant Candida albicans isolate CA10 assessed as growth at 1 ug/ml cotreated with 0.002 ug/ml calcineurin signaling inhibitor tacrolimus after 48 hrs by microdilution checkerboard technique relative to control; parameters: scale not given: the % may be the effect or the level left
Method in brief: (§1)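 Checkerboard microdilution in MOPS-buffered RPMI 1640 (pH 7.0, 2% dextrose). Final ranges: azole 0.125–128 μg/ml (FLC) or 0.008–8 μg/ml (ITR, VRC), tacrolimus 0.002–0.125 μg/ml; solvent 1% in single-drug wells. Inoculum 2.5 × 10^3 CFU/ml, 35°C, 48 h. Growth % = background-subtracted OD492 of each well / drug-free well. Triplicate on different days.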

Candida albicans [2] = assay: Antimicrobial activity against azole-resistant Candida albicans isolate CA10 assessed as growth at 2 ug/ml co-treated with 0.031 ug/ml calcineurin signaling inhibitor tacrolimus after 48 hrs by microdilution checkboard technique relative to control; parameters: scale not given: the % may be the effect or the level left
Method in brief: (§2)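 Checkerboard microdilution in RPMI 1640 (pH 7.0, 2% dextrose, 0.165 M MOPS). Azole dilutions run along columns and FK506 along rows, at 4× final concentration. Final inoculum 2.5 × 10^3 CFU/ml from Sabouraud-subcultured cells. Incubated 35°C for 48 h; OD read at 492 nm. Background from microorganism-free plates subtracted. Growth % = well OD / drug-free well OD. Triplicate on different days, values averaged.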

Candida albicans [3] = assay: Antimicrobial activity against azole-resistant Candida albicans isolate CA10 assessed as growth at 64 ug/ml co-treated with 0.031 ug/ml calcineurin signaling inhibitor tacrolimus after 48 hrs by microdilution checkboard technique relative to control; parameters: scale not given: the % may be the effect or the level left; method in brief: as §2
Candida albicans [4] = assay: Antimicrobial activity against azole-resistant Candida albicans isolate CA10 assessed as growth at 1 ug/ml cotreated with 0.063 ug/ml calcineurin signaling inhibitor Tacrolimus after 48 hrs by microdilution checkboard technique relative to control; parameters: scale not given: the % may be the effect or the level left; method in brief: as §1
Candida albicans [5] = assay: Antimicrobial activity against azole-resistant Candida albicans isolate CA10 assessed as growth at 16 ug/ml cotreated with 0.063 ug/ml calcineurin signaling inhibitor tacrolimus after 48 hrs by microdilution checkerboard technique relative to control; parameters: scale not given: the % may be the effect or the level left; method in brief: as §1
Candida albicans [6] = assay: Antimicrobial activity against azole-resistant Candida albicans isolate CA10 after 48 hrs by broth microdilution method; conditions: isolate CA10, 48 h
Method in brief: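 Broth microdilution per CLSI M27-A2 in RPMI 1640 (pH 7.0, 2% dextrose, 0.165 M MOPS), final inoculum 2.5 × 10^3 CFU/ml; 35°C without shaking for 48 h. Read visually (0–5 scale) and by OD 492 nm; MIC80 = lowest concentration giving 80% drop in absorbance versus drug-free control. Triplicate.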

Candida albicans [7] = assay: Antimicrobial activity against azole-resistant Candida albicans isolate CA10 assessed as growth at 0.031 ug/ml after 48 hrs by microdilution checkerboard technique relative to control; method in brief: as §2
Candida albicans [8] = assay: Antimicrobial activity against azole-resistant Candida albicans isolate CA10 assessed as growth at 128 ug/ml after 48 hrs by microdilution checkerboard technique relative to control; method in brief: as §1
Candida albicans [9] = assay: Antimicrobial activity against azole-resistant Candida albicans isolate CA10 assessed as growth at 0.5 ug/ml cotreated with 0.008 ug/ml calcineurin signaling inhibitor tacrolimus after 48 hrs by microdilution checkerboard technique relative to control; parameters: scale not given: the % may be the effect or the level left; method in brief: as §1
Candida albicans [10] = assay: Antimicrobial activity against azole-resistant Candida albicans isolate CA10 assessed as growth at 8 ug/ml cotreated with 0.063 ug/ml calcineurin signaling inhibitor tacrolimus after 48 hrs by microdilution checkerboard technique relative to control; parameters: scale not given: the % may be the effect or the level left
Method in brief: (§3)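 CA10 in RPMI 1640 with 2% dextrose and 0.165 M MOPS, pH 7.0. Checkerboard used twofold dilutions, with azole alone in row H and the drug-free growth control in well H1. Final inoculum was 2.5 × 10^3 CFU/ml, incubated 35°C for 48 h, with OD read at 492 nm. Growth % = background-subtracted well OD / drug-free well OD. Run in triplicate on different days.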

Candida albicans [11] = assay: Antimicrobial activity against azole-resistant Candida albicans isolate CA10 assessed as growth at 4 ug/ml cotreated with 0.063 ug/ml calcineurin signaling inhibitor Tacrolimus after 48 hrs by microdilution checkboard technique relative to control; parameters: scale not given: the % may be the effect or the level left; method in brief: as §3
Candida albicans [12] = assay: Antimicrobial activity against azole-resistant Candida albicans isolate CA16 after 48 hrs by broth microdilution method; conditions: isolate CA16, 48 h
Method in brief: (§4)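 CLSI M27-A2 broth microdilution was run in RPMI 1640 (pH 7.0, 2% dextrose, 0.165 M MOPS). Inoculum was 2.5 × 10^3 CFU/ml, incubated 35°C for 48 h without shaking. Plates were read visually (0–5 scale) and at OD 492 nm. MIC80 = lowest concentration giving an 80% absorbance decrease vs drug-free control. Triplicate.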

Candida albicans [13] = assay: Antimicrobial activity against azole-resistant Candida albicans isolate CA10 assessed as growth at 32 ug/ml cotreated with 0.002 ug/ml calcineurin signaling inhibitor Tacrolimus after 48 hrs by microdilution checkboard technique relative to control; parameters: scale not given: the % may be the effect or the level left; method in brief: as §3
Candida albicans [14] = assay: Antimicrobial activity against azole-resistant Candida albicans isolate CA10 assessed as growth at 4 ug/ml cotreated with 0.002 ug/ml calcineurin signaling inhibitor tacrolimus after 48 hrs by microdilution checkerboard technique relative to control; parameters: scale not given: the % may be the effect or the level left; method in brief: as §3
Candida albicans [15] = assay: Antimicrobial activity against azole-resistant Candida albicans isolate CA10 assessed as growth at 16 ug/ml after 48 hrs by microdilution checkerboard technique relative to control; method in brief: as §1
Candida albicans [16] = assay: Antimicrobial activity against azole-resistant Candida albicans isolate CA10 assessed as growth at 0.25 ug/ml co-treated with 0.008 ug/ml calcineurin signaling inhibitor tacrolimus after 48 hrs by microdilution checkboard technique relative to control; parameters: scale not given: the % may be the effect or the level left; method in brief: as §2
Candida albicans [17] = assay: Antimicrobial activity against azole-resistant Candida albicans isolate CA10 assessed as growth at 4 ug/ml co-treated with 0.031 ug/ml calcineurin signaling inhibitor tacrolimus after 48 hrs by microdilution checkboard technique relative to control; parameters: scale not given: the % may be the effect or the level left; method in brief: as §2
Candida albicans [18] = assay: Antimicrobial activity against azole-resistant Candida albicans isolate CA10 assessed as growth at 32 ug/ml cotreated with 0.063 ug/ml calcineurin signaling inhibitor Tacrolimus after 48 hrs by microdilution checkboard technique relative to control; parameters: scale not given: the % may be the effect or the level left; method in brief: as §3
Candida albicans [19] = assay: Antimicrobial activity against azole-resistant Candida albicans isolate CA10 assessed as growth at 0.5 ug/ml cotreated with 0.004 ug/ml calcineurin signaling inhibitor tacrolimus after 48 hrs by microdilution checkerboard technique relative to control; parameters: scale not given: the % may be the effect or the level left; method in brief: as §1
Candida albicans [20] = assay: Antimicrobial activity against azole-susceptible Candida albicans isolate CA129 after 48 hrs by broth microdilution method; conditions: isolate CA129, 48 h; method in brief: as §4
Candida albicans [21] = assay: Antimicrobial activity against azole-resistant Candida albicans isolate CA10 assessed as growth at 32 ug/ml co-treated with 0.125 ug/ml calcineurin signaling inhibitor tacrolimus after 48 hrs by microdilution checkboard technique relative to control; parameters: scale not given: the % may be the effect or the level left; method in brief: as §3
Candida albicans [22] = assay: Antimicrobial activity against azole-resistant Candida albicans isolate CA10 assessed as growth at 0.25 ug/ml cotreated with 0.125 ug/ml calcineurin signaling inhibitor Tacrolimus after 48 hrs by microdilution checkboard technique relative to control; parameters: scale not given: the % may be the effect or the level left; method in brief: as §2
Candida albicans [23] = assay: Antimicrobial activity against azole-resistant Candida albicans isolate CA10 assessed as growth at 16 ug/ml cotreated with 0.008 ug/ml calcineurin signaling inhibitor tacrolimus after 48 hrs by microdilution checkerboard technique relative to control; parameters: scale not given: the % may be the effect or the level left; method in brief: as §1
Candida albicans [24] = assay: Antimicrobial activity against azole-resistant Candida albicans isolate CA135 after 48 hrs by broth microdilution method; conditions: isolate CA135, 48 h; method in brief: as §4

## OC(Cn1cncn1)(Cn1cncn1)c1ccc(F)cc1F [FLUCONAZOLE]
Candida albicans [1]
  Activity: 50%
Candida albicans [2]
  Activity: 12%
Candida albicans [3]
  Activity: 13%
Candida albicans [4]
  Activity: 18%
Candida albicans [5]
  Activity: 7%
Candida albicans [6]
  MIC: 256 µg/mL (≈ 836 µM)
Candida albicans [7]
  Activity: 93%
Candida albicans [8]
  Activity: 48%
Candida albicans [9]
  Activity: 34%
Candida albicans [10]
  Activity: 12%
Candida albicans [11]
  Activity: 13%
Candida albicans [12]
  MIC: 64 µg/mL (≈ 209 µM)
Candida albicans [13]
  Activity: 36%
Candida albicans [14]
  Activity: 44%
Candida albicans [15]
  Activity: 50%
Candida albicans [16]
  Activity: 39%
Candida albicans [17]
  Activity: 16%
Candida albicans [18]
  Activity: 1%
Candida albicans [19]
  Activity: 38%
Candida albicans [20]
  MIC: 0.5 µg/mL (≈ 1.63 µM)
Candida albicans [21]
  Activity: 0%
Candida albicans [22]
  Activity: 7%
Candida albicans [23]
  Activity: 24%
Candida albicans [24]
  MIC: 64 µg/mL (≈ 209 µM)
